KCNQ1 pot – potentiators or activators of human KCNQ1 potassium channel. P51787. CHO-K1 KCNQ1, thallium flux FluxOR fluorescence; hits give high values. B-score at 10 µM. 310,000 tested, 0.35% active. AID 2648;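 active means fluorescence ratio B-score, a plate-corrected score, at least three library SD, with initial intensity B-score within 5 SD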
Target sequence (P51787 whole entry, looked up): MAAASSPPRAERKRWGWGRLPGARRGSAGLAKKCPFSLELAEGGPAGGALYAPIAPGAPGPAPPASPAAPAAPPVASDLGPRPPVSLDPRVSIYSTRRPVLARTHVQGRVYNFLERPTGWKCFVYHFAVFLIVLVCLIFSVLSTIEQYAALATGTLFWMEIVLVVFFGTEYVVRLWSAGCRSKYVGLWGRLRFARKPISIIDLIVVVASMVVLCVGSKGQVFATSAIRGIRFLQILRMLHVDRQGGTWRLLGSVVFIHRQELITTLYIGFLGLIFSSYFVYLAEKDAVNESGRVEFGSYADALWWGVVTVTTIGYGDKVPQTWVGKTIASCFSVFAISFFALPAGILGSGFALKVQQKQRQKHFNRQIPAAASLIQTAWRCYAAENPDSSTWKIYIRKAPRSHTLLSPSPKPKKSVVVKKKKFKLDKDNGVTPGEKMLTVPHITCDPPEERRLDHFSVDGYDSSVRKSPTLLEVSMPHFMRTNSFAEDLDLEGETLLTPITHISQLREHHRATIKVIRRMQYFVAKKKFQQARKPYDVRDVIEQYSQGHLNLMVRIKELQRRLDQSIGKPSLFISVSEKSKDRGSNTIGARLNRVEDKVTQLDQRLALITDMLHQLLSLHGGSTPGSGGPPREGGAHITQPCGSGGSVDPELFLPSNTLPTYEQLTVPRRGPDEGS
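System: CHO-K1 cells stably expressing KCNQ1 / Medium: assay buffer for compound exposure, DMSO matched across wells / Reagent: thallium- and potassium-containing depolarizing buffer / Compound: one concentration, matched DMSO / Incubation: 20 min compound pretreatment at room temperature / Measured by: kinetic FluxOR fluorescence, 10 s baseline plus 110 s post-stimulus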
KCNQ1 inh – inhibitors of human KCNQ1 potassium channel; P51787; CHO-K1 KCNQ1, FluxOR thallium flux fluorescence; hits give high values; B-score at 10 µM; 310,000 tested, 1.3% active; AID 2642;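 active means compounds whose thallium flux B-score, printed positive for inhibition, exceeds three library SD while starting fluorescence stays within three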;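 further: channel opened by potassium depolarization with thallium stimulus after 20 min compound exposure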
hERG rescue – shields human hERG channel from block by proarrhythmic agents | Q12809 | CHO-hERG, FluxOR thallium flux, dofetilide IC70 present | activation (rescue from dofetilide block), less the hit threshold, % at 10 µM | 310,000 tested, 0.51% active | AID 1511;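 active means activation above the mean of controls blocked by dofetilide plus 5 SD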;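 further: thallium influx through hERG after potassium depolarization seen as dye fluorescence rise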
KCNK3 inh – human KCNK3 channel inhibition, primary screen. B-score at 10 µM. CHO-KCNK3 thallium flux, FluxOR fluorescence; hits give low values. 340,000 tested, 0.84% active. O14649;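 active means B-score under library mean minus 4 SD, starting fluorescence ratio at most library mean plus 5 SD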;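 further: more negative B-score means stronger inhibition of thallium flux through KCNK3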
KCNK9 inh – inhibitors of human KCNK9 two-pore domain potassium channel; Q9NPC2; HEK293 KCNK9, FluxOR thallium flux fluorescence; hits give low values; B-score at 10 µM; 310,000 tested, 1.2% active;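 active means ratio B-score over 3 SD below the library mean, with starting fluorescence within 5 SD of its mean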;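 further: negative B-score means less thallium flux so channel inhibition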
Kir21 inh – inhibitors of mouse Kir2.1 inward-rectifier potassium channel. 310,000 tested, 0.85% active. HEK293-Kir2.1, FluxOR thallium flux fluorescence; hits give low values. AID 1672. P35561. B-score at 10 µM;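 active means fluorescence ratio B-score at or below minus 3 SD of library scores, with starting-brightness B-score within 2 SD, cut at about -4.2 in these data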;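 further: channel flux triggered by added potassium and thallium sulfate stimulus; B-score of peak minus minimum fluorescence over baseline after thallium stimulus; more negative B-score means stronger Kir2.1 block with less thallium influx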
A number is an active result. A selection: hits, their analogues and other compounds. The true share with any hit is near 3.7%.

Results for COc1cccc(CNS(=O)(=O)c2c(C)[nH]c(C)c2C(=O)N2CCCCC2)c1 ?
KCNQ1 pot: inactive; KCNQ1 inh: inactive; hERG rescue: inactive; KCNK3 inh: inactive; KCNK9 inh: inactive; Kir21 inh: inactive

What do the screens show for `CC(C)(C)c1cc(C(=O)NNc2ccc(OC(F)(F)F)cc2)n(Cc2ccccc2)n1`?
KCNQ1 pot: inactive; KCNQ1 inh: inactive; hERG rescue: inactive; KCNK3 inh: inactive; KCNK9 inh: -8; Kir21 inh: inactive

What do the screens show for `Cn1nc([N+](=O)[O-])c(C(C#N)c2nc3ccccc3n2C)c(Cl)c1=O` (stereo not drawn)?
KCNQ1 pot: inactive; KCNQ1 inh: 6; hERG rescue: inactive; KCNK3 inh: inactive; KCNK9 inh: inactive; Kir21 inh: inactive

Results for CCOc1ccccc1NC(=O)CSCC(=O)Nc1ccccc1 ?
KCNQ1 pot: inactive; KCNQ1 inh: inactive; hERG rescue: inactive; KCNK3 inh: inactive; KCNK9 inh: inactive; Kir21 inh: inactive

Results for CCC(=O)Oc1ccc2c(c1)O/C(=C\c1ccco1)C2=O ?
KCNQ1 pot: inactive; KCNQ1 inh: 6; hERG rescue: inactive; KCNK3 inh: inactive; KCNK9 inh: inactive; Kir21 inh: inactive

How did COc1ccc(N2CCN(C(=O)COC(=O)c3ccc(-n4nc(C)cc4C)cc3)CC2)cc1 do in these assays?
KCNK3 inh: inactive

What do the screens show for `O=C(NC(=S)N1CCCc2ccccc21)c1ccc(Br)cc1`?
KCNQ1 pot: 16; KCNQ1 inh: inactive; hERG rescue: 42.9; KCNK3 inh: inactive; KCNK9 inh: inactive; Kir21 inh: inactive

What do the screens show for `O=C1C(=C(I)I)c2ccccc2-c2ccccc21`?
KCNK3 inh: -9.4

What do the screens show for `CCc1ccc(C2C(C(=O)O)c3ccccc3C(=O)N2C)cc1` (stereo not drawn)?
KCNQ1 pot: inactive; KCNQ1 inh: inactive; hERG rescue: inactive; KCNK3 inh: inactive; KCNK9 inh: inactive; Kir21 inh: inactive

What do the screens show for `O=S(=O)(c1ccccc1)N1CCCC1c1nc2ccccc2s1` (stereo not drawn)?
KCNQ1 pot: inactive; KCNQ1 inh: inactive; hERG rescue: inactive; KCNK3 inh: inactive; KCNK9 inh: inactive; Kir21 inh: -4.5

What do the screens show for `CC(C)(C)NC(=O)C(=O)NNC(=O)c1cccc(Br)c1`?
KCNQ1 pot: 18; KCNQ1 inh: inactive; hERG rescue: 23.4; KCNK3 inh: inactive; KCNK9 inh: inactive; Kir21 inh: inactive

How did O=C(Nc1ncc([N+](=O)[O-])s1)c1cccc([N+](=O)[O-])c1 do in these assays?
KCNQ1 pot: inactive; KCNQ1 inh: 8; hERG rescue: inactive; KCNK3 inh: inactive; KCNK9 inh: inactive; Kir21 inh: inactive

How did CCSC1(SCC)N=C(N)C2(C#N)C(c3ccc(F)cc3)C12C#N (stereo not drawn) do in these assays?
KCNQ1 pot: inactive; KCNQ1 inh: inactive; hERG rescue: inactive; KCNK3 inh: inactive; KCNK9 inh: inactive; Kir21 inh: -4.7

Results for Cc1cc(C)n(-c2ccc(C(=O)Nc3cccc([N+](=O)[O-])c3)cc2)n1 ?
KCNQ1 pot: inactive; KCNQ1 inh: 9; hERG rescue: inactive; KCNK3 inh: inactive; KCNK9 inh: inactive; Kir21 inh: inactive

How did O=C1[C@H](c2ccccc2)[C@@H](c2ccccc2)N1c1ccncc1 do in these assays?
KCNK3 inh: inactive

What do the screens show for `CCOC(=O)C1=C(O)c2ccccc2C(=O)/C1=C\c1ccc(C)cc1`?
KCNK3 inh: inactive

What do the screens show for `CN(c1ccc(F)cc1)S(=O)(=O)c1ccc(Cl)c(C(=O)Nc2ccc3c(c2)CCC3)c1`?
KCNQ1 pot: inactive; KCNQ1 inh: inactive; hERG rescue: inactive; KCNK3 inh: inactive; KCNK9 inh: -6.9; Kir21 inh: inactive

What do the screens show for `CCC(=O)Oc1ccc(C/C(=N\O)c2ccc(O)cc2O)o1`?
KCNQ1 pot: inactive; KCNQ1 inh: 7; hERG rescue: inactive; KCNK3 inh: inactive; KCNK9 inh: inactive; Kir21 inh: inactive

Results for O=C(/C=C/c1ccccc1)NCCc1nc2ccccc2[nH]1 ?
KCNQ1 pot: inactive; KCNQ1 inh: inactive; hERG rescue: inactive; KCNK3 inh: inactive; KCNK9 inh: inactive; Kir21 inh: inactive

What do the screens show for `O=C(N/N=C/c1cccnc1)c1cc(-c2ccccc2)nc2ccccc12`?
KCNQ1 pot: inactive; KCNQ1 inh: inactive; hERG rescue: inactive; KCNK3 inh: inactive; KCNK9 inh: inactive; Kir21 inh: inactive

What do the screens show for `C=CCn1c(O)c(N=NC(=O)OCC)c2ccccc21`?
KCNQ1 pot: inactive; KCNQ1 inh: inactive; hERG rescue: inactive; KCNK3 inh: inactive; KCNK9 inh: inactive; Kir21 inh: inactive

What do the screens show for `O=C1C2C3C=CC(O3)C2C(=O)N1N=Cc1ccc2c(c1)OCO2` (stereo not drawn)?
KCNK3 inh: inactive

Results for COc1ccc(C(C)NCCC(c2ccc(OC(C)C)cc2)c2ccccc2OC)cc1 (stereo not drawn) ?
KCNQ1 pot: inactive; KCNQ1 inh: 6; hERG rescue: inactive; KCNK3 inh: inactive; KCNK9 inh: inactive; Kir21 inh: -6.6

How did COc1ccc2c(/C=C/c3cc[n+](C)cc3)c[nH]c2c1 do in these assays?
KCNQ1 pot: inactive; KCNQ1 inh: inactive; hERG rescue: inactive; KCNK3 inh: inactive; KCNK9 inh: inactive; Kir21 inh: inactive

How did CC(=O)Nc1ccc(C(=O)OCC(=O)N2CCC(Cc3ccccc3)CC2)cc1 do in these assays?
KCNK3 inh: inactive

Results for O=C(N/N=C/c1ccc(O)c(O)c1)NC12CC3CC(CC(C3)C1)C2 ?
KCNQ1 pot: inactive; KCNQ1 inh: inactive; hERG rescue: inactive; KCNK3 inh: inactive; KCNK9 inh: inactive; Kir21 inh: inactive

Results for O=C(CNc1cccc(C(F)(F)F)c1)Nc1cccc(S(=O)(=O)N2CCCC2)c1 ?
KCNK3 inh: -9.31

Results for COc1ccc(CNC(=O)C[C@H]2C[C@H](C(=O)N3CCOCC3)[C@@]3(CCC4CCCC4)c4[nH]c5cc(CCC(=O)N(C)C)ccc5c4CCN3C2=O)cc1OC ?
KCNK3 inh: inactive

How did CC1(C)Cc2c(c(N3CCCC3)nc3sc4c(N5CCNCC5)ncnc4c23)CO1 do in these assays?
KCNQ1 pot: inactive; KCNQ1 inh: inactive; hERG rescue: inactive; KCNK9 inh: inactive; Kir21 inh: inactive

What do the screens show for `CCCN(CCC)S(=O)(=O)c1ccc2c(c1)CCCN2C(C)=O`?
KCNQ1 pot: inactive; KCNQ1 inh: inactive; hERG rescue: inactive; KCNK3 inh: inactive; KCNK9 inh: inactive; Kir21 inh: inactive
